Here are results for 20 molecules from ChEMBL document CHEMBL1150419, “Structure-activity relationships of a peptide inhibitor of the human FcRn:human IgG interaction” (Bioorg Med Chem, 2008).

Test [1] concerns the target T1, IgG receptor FcRn large subunit p51 (Homo sapiens, UniProt P55899). Put plainly: Inhibition of human IgG binding to soluble human FcRn by ELISA. The gist of the method:
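Biotinylated soluble human FcRn immobilized on neutravidin plates, incubated with hIgG (3 nM, constant) and peptide at varying concentrations for 2 h at 37 °C. After washing, bound hIgG detected with peroxidase-conjugated hIgG-specific Fab fragments.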
(An ELISA detects its analyte on a solid surface through an enzyme-linked reagent.)

In test [2] the target is T1, IgG receptor FcRn large subunit p51. In words: Binding affinity to human FcRn at pH 6 by surface plasmon resonance assay. The gist of the method: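 Soluble human FcRn coupled to the dextran surface of a CM5 chip; peptide dilutions flowed over the chip. The equilibrium response at each dilution was plotted against concentration and fitted to a steady-state affinity model to give Kd.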
(In general: In SPR one partner is held on a chip, and binding of the other changes the refractive index at the surface.)

Bridge positions count the residues as written; N and C are the ends. Peptide text beside a SMILES is read from it.

T1 sequence (P55899 whole entry, the tested form may be a part): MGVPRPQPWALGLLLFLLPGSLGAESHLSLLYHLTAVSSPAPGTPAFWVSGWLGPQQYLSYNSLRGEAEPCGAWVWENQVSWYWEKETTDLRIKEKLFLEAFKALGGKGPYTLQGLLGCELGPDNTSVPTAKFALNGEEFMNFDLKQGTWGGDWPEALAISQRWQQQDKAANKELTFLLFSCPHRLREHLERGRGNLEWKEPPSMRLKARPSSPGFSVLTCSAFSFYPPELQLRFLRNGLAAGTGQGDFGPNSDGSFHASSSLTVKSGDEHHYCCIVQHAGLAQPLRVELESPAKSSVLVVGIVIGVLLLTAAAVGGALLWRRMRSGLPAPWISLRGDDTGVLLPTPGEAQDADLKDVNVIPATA

By IC50 is commonly meant the concentration at which inhibition is half-maximal. Low readings indicate higher potency, high ones lower potency. As usually defined, the Kd is the concentration at which binding is half-saturated. In the case of `CC(C)C[C@@H](C(=O)N[C@@H](Cc1ccc(O)cc1)C(=O)N1CCC[C@H]1C(=O)N[C@@H](CS)C(=O)O)N(C)C(=O)CN(C)C(=O)CNC(=O)[C@H](Cc1ccccc1)NC(=O)[C@H](Cc1cnc[nH]1)NC(=O)CNC(=O)[C@@H](NC(=O)[C@@H](NC(=O)[C@H](Cc1ccccc1)NC(=O)[C@@H](N)CCCNC(=N)N)C(C)(C)S)[C@@H](C)O`, the IC50 in test [1] amounted to 0.57 µM. This molecule also yielded a Kd in test [2] of 0.031 µM.
In test [1], `CC(C)C[C@H](NC(=O)CN1CCCC[C@@H](NC(=O)[C@H](Cc2ccccc2)NC(=O)[C@H](Cc2cnc[nH]2)NC(=O)CNC(=O)[C@@H](NC(=O)[C@H](NC(=O)[C@H](Cc2ccccc2)NC(=O)[C@@H](N)CCCNC(=N)N)C(C)(C)S)[C@@H](C)O)C1=O)C(=O)N[C@@H](Cc1ccc(O)cc1)C(=O)N1CCC[C@H]1C(=O)N[C@@H](CS)C(=O)O` displayed an IC50 of 0.64 µM. In test [2], this molecule showed a Kd of 0.103 µM.
Molecule `CC(C)C[C@H](NC(=O)CN1CCC[C@H](NC(=O)[C@H](Cc2ccccc2)NC(=O)[C@H](Cc2cnc[nH]2)NC(=O)CNC(=O)[C@@H](NC(=O)[C@H](NC(=O)[C@H](Cc2ccccc2)NC(=O)[C@@H](N)CCCN=C(N)N)C(C)(C)S)[C@@H](C)O)C1=O)C(=O)N[C@@H](Cc1ccc(O)cc1)C(=O)N1CCC[C@H]1C(=O)N[C@@H](CS)C(=O)O` registered an IC50 in test [1] of 7.2 µM. This molecule also displayed a Kd in test [2] of 0.67 µM.
For the molecule `CC(C)C[C@H](NC(=O)CN1CCCC[C@@H](NC(=O)[C@H](Cc2ccccc2)NC(=O)[C@H](Cc2cnc[nH]2)NC(=O)CNC(=O)[C@@H](NC(=O)[C@@H](NC(=O)[C@H](Cc2ccccc2)NC(=O)[C@@H](N)CCCN=C(N)N)C(C)C)[C@@H](C)O)C1=O)C(=O)N[C@@H](Cc1ccc(O)cc1)C(=O)N1CCC[C@H]1C(=O)N[C@@H](C)C(=O)O`, in test [1], the IC50 turned out to be 23 µM. In test [2], the Kd came to 2.3 µM.
Turning to `CC(C)C[C@@H](C(=O)N[C@@H](Cc1ccc(O)cc1)C(=O)N1CCC[C@H]1C(=O)N[C@@H](CS)C(=O)O)N(C)C(=O)CN1CCC[C@@H](NC(=O)[C@H](Cc2ccccc2)NC(=O)[C@H](Cc2cnc[nH]2)NC(=O)CNC(=O)[C@@H](NC(=O)[C@H](NC(=O)[C@H](Cc2ccccc2)NC(=O)[C@@H](N)CCCNC(=N)N)C(C)(C)S)[C@@H](C)O)C1=O`, the 50% inhibitory concentration (IC50) in test [1] amounted to 0.53 µM. Besides, binding in test [2] was characterised by a dissociation constant (Kd) of 0.043 µM.
`CC(C)C[C@H](NC(=O)CNC(=O)CNC(=O)[C@H](Cc1ccccc1)NC(=O)[C@H](Cc1cnc[nH]1)NC(=O)CNC(=O)[C@@H](NC(=O)[C@H](CCC(=O)O)NC(=O)[C@H](Cc1ccccc1)NC(=O)[C@H](CCCN=C(N)N)NC(=O)[C@@H](N)CCC(N)=O)[C@@H](C)O)C(=O)N[C@@H](Cc1ccc(O)cc1)C(=O)N1CCC[C@H]1C(=O)N[C@@H](CCCN)C(=O)N[C@@H](CC(N)=O)C(=O)NCC(=O)N1CCC[C@H]1C(=O)O` registered an IC50 in test [1] of 80 µM. The dissociation constant (Kd) in test [2] amounted to 15 µM.
The like results for `CC(C)C[C@H](NC(=O)CNC(=O)CNC(=O)[C@H](Cc1ccccc1)NC(=O)[C@H](Cc1cnc[nH]1)NC(=O)CNC(=O)[C@@H](NC(=O)[C@H](CCC(=O)O)NC(=O)[C@H](Cc1ccccc1)NC(=O)[C@H](CCCNC(=N)N)NC(=O)[C@@H](N)CCC(N)=O)[C@@H](C)O)C(=O)N[C@@H](Cc1ccc(O)cc1)C(=O)N1CCC[C@H]1C(=O)N[C@@H](CCN)C(=O)N[C@@H](CC(N)=O)C(=O)NCC(=O)N1CCC[C@H]1C(=O)O` were, in that order, 86 µM and 22 µM.
`CC(C)C[C@H](NC(=O)CNC(=O)CNC(=O)[C@H](Cc1ccccc1)NC(=O)[C@H](Cc1cnc[nH]1)NC(=O)CNC(=O)[C@@H](NC(=O)[C@@H](NC(=O)[C@H](Cc1ccccc1)NC(=O)[C@H](CCCN=C(N)N)NC(=O)[C@@H](N)CCC(N)=O)C(C)(C)S)[C@@H](C)O)C(=O)N[C@@H](Cc1ccc(N)cc1)C(=O)N1CCC[C@H]1C(=O)N[C@@H](CS)C(=O)N[C@@H](CC(N)=O)C(=O)NCC(=O)N1CCC[C@H]1C(=O)O` registered an IC50 in test [1] of 110 µM. Besides, binding in test [2] was put at a Kd of 34 µM.
As for `CC(C)C[C@H](NC(=O)CNC(=O)CNC(=O)[C@H](Cc1ccccc1)NC(=O)[C@H](Cc1cnc[nH]1)NC(=O)CNC(=O)[C@@H](NC(=O)[C@H](CCC(=O)O)NC(=O)[C@H](Cc1ccccc1)NC(=O)[C@H](CCCNC(=N)N)NC(=O)[C@@H](N)CCC(N)=O)[C@@H](C)O)C(=O)N[C@@H](Cc1ccc(O)cc1)C(=O)N1CCC[C@H]1C(=O)N[C@@H](CN)C(=O)N[C@@H](CC(N)=O)C(=O)NCC(=O)N1CCC[C@H]1C(=O)O`, the IC50 in test [1] stood at 71 µM. This molecule displayed an equilibrium dissociation constant (Kd) in test [2] of 9.6 µM.
The like results for `CC(C)C[C@H](NC(=O)CNC(=O)CNC(=O)[C@H](Cc1ccccc1)NC(=O)[C@H](Cc1cnc[nH]1)NC(=O)CNC(=O)[C@@H](NC(=O)[C@H](CCC(=O)O)NC(=O)[C@H](Cc1ccccc1)NC(=O)[C@H](CCCNC(=N)N)NC(=O)[C@@H](N)CCC(N)=O)[C@@H](C)O)C(=O)N[C@@H](Cc1ccc(O)cc1)C(=O)N1CCC[C@H]1C(=O)N[C@@H](CCCCN)C(=O)N[C@@H](CC(N)=O)C(=O)NCC(=O)N1CCC[C@H]1C(=O)O` were, in that order, 100 µM and 27 µM.
`CC(C)C[C@H](NC(=O)CN1CCC[C@@H](NC(=O)[C@H](Cc2ccccc2)NC(=O)[C@H](Cc2cnc[nH]2)NC(=O)CNC(=O)[C@@H](NC(=O)[C@@H](NC(=O)[C@H](Cc2ccccc2)NC(=O)[C@@H](N)CCCNC(=N)N)C(C)(C)S)[C@@H](C)O)C1=O)C(=O)N[C@@H](Cc1ccc(O)cc1)C(=O)N1CCC[C@H]1C(=O)N[C@@H](CS)C(=O)O` gave an IC50 in test [1] of 0.66 µM. Moreover, the Kd in test [2] was 0.16 µM.
In test [1], `CC(C)C[C@@H](C(=O)N[C@@H](Cc1ccc(O)cc1)C(=O)N1CCC[C@H]1C(=O)N[C@@H](CS)C(=O)O)N(C)C(=O)CN(C)C(=O)CNC(=O)[C@H](Cc1ccccc1)NC(=O)[C@H](C)NC(=O)CNC(=O)[C@@H](NC(=O)[C@@H](NC(=O)[C@H](Cc1ccccc1)NC(=O)[C@@H](N)CCCNC(=N)N)C(C)(C)S)[C@@H](C)O` showed an IC50 greater than 100 µM. The molecule also registered a Kd in test [2] of 9.9 µM.
As to `CC(C)C[C@@H](C(=O)N[C@@H](Cc1ccc(O)cc1)C(=O)N1CCC[C@H]1C(=O)N[C@@H](CS)C(=O)O)N(C)C(=O)CN1CCCC[C@@H](NC(=O)[C@H](Cc2ccccc2)NC(=O)[C@H](Cc2cnc[nH]2)NC(=O)CNC(=O)[C@@H](NC(=O)[C@H](NC(=O)[C@H](Cc2ccccc2)NC(=O)[C@@H](N)CCCNC(=N)N)C(C)(C)S)[C@@H](C)O)C1=O`, in test [1], the IC50 was determined as 0.62 µM. In addition, in test [2], the affinity, expressed as Kd, was 0.044 µM.
For `CC(C)C[C@@H](C(=O)N[C@@H](Cc1ccc(O)cc1)C(=O)N1CCC[C@H]1C(=O)N[C@@H](CS)C(=O)O)N(C)C(=O)CN(C)C(=O)CNC(=O)[C@H](Cc1ccccc1)NC(=O)[C@H](Cc1cscn1)NC(=O)CNC(=O)[C@@H](NC(=O)[C@@H](NC(=O)[C@H](Cc1ccccc1)NC(=O)[C@@H](N)CCCN=C(N)N)C(C)(C)S)[C@@H](C)O`, the IC50 in test [1] stood at 1.6 µM. The molecule also returned a Kd in test [2] of 0.84 µM.
As for `CC(C)C[C@H](NC(=O)CN1CC[C@@H](NC(=O)[C@H](Cc2ccccc2)NC(=O)[C@H](Cc2cnc[nH]2)NC(=O)CNC(=O)[C@@H](NC(=O)[C@@H](NC(=O)[C@H](Cc2ccccc2)NC(=O)[C@@H](N)CCCN=C(N)N)C(C)(C)S)[C@@H](C)O)C1=O)C(=O)N[C@@H](Cc1ccc(O)cc1)C(=O)N1CCC[C@H]1C(=O)N[C@@H](CS)C(=O)O`, the IC50 in test [1] was 2.3 µM. This molecule had a Kd in test [2] of 0.28 µM.
With `CC(C)C[C@H](NC(=O)CNC(=O)CNC(=O)[C@H](Cc1ccccc1)NC(=O)[C@H](Cc1cnc[nH]1)NC(=O)CNC(=O)[C@@H](NC(=O)[C@@H](N)CS)[C@@H](C)O)C(=O)N[C@@H](Cc1ccc(O)cc1)C(=O)N1CCC[C@H]1C(=O)N[C@@H](CS)C(=O)O` (H-CTGHFGGLYPC-OH), the 50% inhibitory concentration (IC50) in test [1] was determined as 110 µM. Moreover, binding in test [2] was characterised by a dissociation constant (Kd) of 20 µM.
The molecule `CC(C)C[C@H](NC(=O)CNC(=O)CNC(=O)[C@H](Cc1ccccc1)NC(=O)[C@H](Cc1cnc[nH]1)NC(=O)CNC(=O)[C@@H](NC(=O)[C@@H](N)CS)[C@@H](C)O)C(=O)N[C@@H](Cc1ccc(O)cc1)C(=O)N1CCC[C@H]1C(=O)N[C@@H](CS)C(=O)N[C@@H](CC(N)=O)C(=O)NCC(=O)N1CCC[C@H]1C(=O)O` (H-CTGHFGGLYPCNGP-OH) registered an IC50 in test [1] of 239 µM. Further, the Kd in test [2] was found to be 34 µM.
In test [1], `CC(C)C[C@H](NC(=O)[C@H](Cc1ccc(O)cc1)NC(=O)[C@@H]1CSSC[C@H](NC(=O)[C@H](Cc2ccccc2)NC(=O)[C@H](CO)NC(=O)[C@@H](N)CC(N)=O)C(=O)N[C@@H](CCCN=C(N)N)C(=O)NCC(=O)N[C@@H](CCCN=C(N)N)C(=O)N2CCC[C@H]2C(=O)NCC(=O)N[C@@H](Cc2cnc[nH]2)C(=O)N[C@@H](Cc2ccccc2)C(=O)NCC(=O)NCC(=O)N1)C(=O)N[C@@H](Cc1ccccc1)C(=O)O` (H-NSFCRGRPGHFGGCYLF-OH; disulfide 4-14) showed an IC50 of 33 µM. Besides, in test [2], binding was put at a Kd of 9.4 µM.
Regarding `CC(C)C[C@H](NC(=O)CNC(=O)CNC(=O)[C@H](Cc1ccccc1)NC(=O)[C@H](Cc1cnc[nH]1)NC(=O)CNC(=O)[C@@H](NC(=O)[C@H](CS)NC(=O)[C@H](C)NC(=O)[C@H](CCCN=C(N)N)NC(=O)[C@@H](N)CCC(N)=O)[C@@H](C)O)C(=O)N[C@@H](Cc1ccc(O)cc1)C(=O)N1CCC[C@H]1C(=O)N[C@@H](CS)C(=O)N[C@@H](CC(N)=O)C(=O)NCC(=O)N1CCC[C@H]1C(=O)O` (H-QRACTGHFGGLYPCNGP-OH), the IC50 in test [1] worked out at 95 µM. Moreover, the Kd in test [2] was 28 µM.
Consider `CC(C)C[C@H](NC(=O)CNC(=O)CNC(=O)[C@H](Cc1ccccc1)NC(=O)[C@H](Cc1cnc[nH]1)NC(=O)CNC(=O)[C@H](C)NC(=O)[C@H](CS)NC(=O)[C@H](Cc1ccccc1)NC(=O)[C@H](CCCN=C(N)N)NC(=O)[C@@H](N)CCC(N)=O)C(=O)N[C@@H](Cc1ccc(O)cc1)C(=O)N1CCC[C@H]1C(=O)N[C@@H](CS)C(=O)N[C@@H](CC(N)=O)C(=O)NCC(=O)N1CCC[C@H]1C(=O)O` (H-QRFCAGHFGGLYPCNGP-OH), for which, in test [1], the IC50 stood at 30 µM. The molecule further gave a Kd in test [2] of 4.9 µM.
